≈ marks a conversion by molar mass, not a printed value. Calls of active or inactive are those of the source. The calls are words filed in the database; no cut-off is given here.
Assays:
Acinetobacter johnsonii [1] = assay: Antibacterial activity against Acinetobacter johnsonii ATCC 17909 at 2 mg/ml after 24 hrs by agar diffusion test; format: functional
Method in brief: (§1)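 Agar diffusion: wells in agar filled with […] DMSO solution of compound at various concentrations; diameter of clear zone around application point measured. Bacteria grown 24 h at 37 °C on nutrient agar. Compounds first screened at 50 mg/ml; those active then tested at lower concentrations. Bracketed value = lowest concentration (mg/ml) giving zone >11 mm, reported only if activity retained at ≤1.25 mg/ml.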

Penicillium chrysogenum [2] = assay: Antifungal activity against Penicillium chrysogenum CECT 2802 at 2 mg/ml after 72 hrs by agar diffusion test; format: functional, organism-based
Method in brief: (§2)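 Agar diffusion: yeasts grown on yeast peptone dextrose agar and fungi on potato dextrose agar. Wells are filled with […] of compound solution in DMSO at various concentrations, and the clear-zone diameter is measured. Bracketed values give the lowest concentration (mg/ml) that produces a zone >11 mm. A first screen is run at 50 mg/ml.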

Micrococcus luteus [3] = assay: Antibacterial activity against Sarcina lutea ATCC 9341 at 2 mg/ml after 24 hrs by agar diffusion test; format: functional, organism-based; method in brief: as §1
Escherichia coli [4] = assay: Antibacterial activity against Escherichia coli ATCC 8739 at 50 mg/ml after 24 hrs by agar diffusion test; format: functional; settings: ATCC 8739, 24 h, read-out: DIZ; method in brief: as §1
Saccharomyces cerevisiae [5] = assay: Antifungal activity against Saccharomyces cerevisiae ATCC 9763 at 2 mg/ml after 72 hrs by agar diffusion test; format: functional, organism-based; method in brief: as §2
Bacillus mycoides [6] = assay: Antibacterial activity against Bacillus mycoides DSMZ 274 at 50 mg/ml after 24 hrs by agar diffusion test; format: functional; settings: DSMZ 274, 24 h, read-out: DIZ; method in brief: as §1
Acinetobacter johnsonii [7] = assay: Antibacterial activity against Acinetobacter johnsonii ATCC 17909 at 50 mg/ml after 24 hrs by agar diffusion test; format: functional; settings: ATCC 17909, 24 h, read-out: DIZ; method in brief: as §1
Bacillus mycoides [8] = assay: Antibacterial activity against Bacillus mycoides DSMZ 274 assessed as concentration required to produce >11 mm of zone of inhibition after 24 hrs by agar diffusion test; format: functional; method in brief: as §1
[9] = tested on: Mycobacterium tuberculosis; assay: Antimycobacterial activity against Mycobacterium tuberculosis H37Rv after 45 days; format: functional
Method in brief: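 Canetti proportion method. Compound in DMSO is added to Löwenstein–Jensen egg medium before coagulation (30 min, 85 °C), tested at three levels plus a lower one where needed. Tubes are inoculated with H37Rv at 10⁵ cells/ml and incubated 45 days at 37 °C. Colony counts versus drug-free control give percentage inhibition.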

Acinetobacter johnsonii [10] = assay: Antibacterial activity against Acinetobacter johnsonii ATCC 17909 assessed as concentration required to produce >11 mm of zone of inhibition after 24 hrs by agar diffusion test; format: functional; method in brief: as §1
Bacillus cereus [11] = assay: Antibacterial activity against Bacillus cereus ATCC 11778 assessed as concentration required to produce >11 mm of zone of inhibition after 24 hrs by agar diffusion test; format: functional; method in brief: as §1
Staphylococcus aureus [12] = assay: Antibacterial activity against Staphylococcus aureus NRRL B 313 at 50 mg/ml after 24 hrs by agar diffusion test; format: functional; settings: NRRL B 313, 24 h, read-out: DIZ
Method in brief: (§3)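 Agar diffusion: bacteria grown 24 h at 37 °C on nutrient agar. Wells in the agar are filled with […] of compound solution in DMSO at various concentrations. The diameter of the clear zone around the application point is measured. Bracketed values give the lowest concentration (mg/ml) that produces a zone >11 mm. A first screen is run at 50 mg/ml.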

Staphylococcus aureus [13] = assay: Antibacterial activity against Staphylococcus aureus NRRL B 313 assessed as concentration required to produce >11 mm of zone of inhibition after 24 hrs by agar diffusion test; format: functional; method in brief: as §3
Priestia megaterium [14] = assay: Antibacterial activity against Bacillus megaterium NRRL 1353895 assessed as concentration required to produce >11 mm of zone of inhibition after 24 hrs by agar diffusion test; format: functional; method in brief: as §1
Bacillus [15] = assay: Antibacterial activity against Bacillus idosus B 241 at 50 mg/ml after 24 hrs by agar diffusion test; format: functional; settings: B 241, 24 h, read-out: DIZ; method in brief: as §1
Penicillium chrysogenum [16] = assay: Antifungal activity against Penicillium chrysogenum CECT 2802 assessed as concentration required to produce >11 mm of zone of inhibition after 72 hrs by agar diffusion test; format: functional; method in brief: as §2
Candida tropicalis [17] = assay: Antifungal activity against Candida tropicalis ATCC 20336 at 2 mg/ml after 72 hrs by agar diffusion test; format: functional, organism-based; method in brief: as §2
Saccharomyces cerevisiae [18] = assay: Antifungal activity against Saccharomyces cerevisiae ATCC 9763 at 50 mg/ml after 72 hrs by agar diffusion test; format: functional; settings: ATCC 9763, 72 h, read-out: DIZ; method in brief: as §2
Escherichia coli [19] = assay: Antibacterial activity against Escherichia coli ATCC 8739 at 2 mg/ml after 24 hrs by agar diffusion test; format: functional, organism-based; method in brief: as §1
Bacillus subtilis [20] = assay: Antibacterial activity against Bacillus subtilis ATCC 6633 at 50 mg/ml after 24 hrs by agar diffusion test; format: functional; settings: ATCC 6633, 24 h, read-out: DIZ; method in brief: as §1
Bacillus mycoides [21] = assay: Antibacterial activity against Bacillus mycoides DSMZ 274 at 2 mg/ml after 24 hrs by agar diffusion test; format: functional, organism-based; method in brief: as §1
Saccharomyces cerevisiae [22] = assay: Antifungal activity against Saccharomyces cerevisiae ATCC 9763 assessed as concentration required to produce >11 mm of zone of inhibition after 72 hrs by agar diffusion test; format: functional; method in brief: as §2
Bacillus [23] = assay: Antibacterial activity against Bacillus idosus B 241 at 2 mg/ml after 24 hrs by agar diffusion test; format: functional, organism-based; method in brief: as §1
Candida tropicalis [24] = assay: Antifungal activity against Candida tropicalis ATCC 20336 assessed as concentration required to produce >11 mm of zone of inhibition after 72 hrs by agar diffusion test; format: functional; method in brief: as §2
Priestia megaterium [25] = assay: Antibacterial activity against Bacillus megaterium NRRL 1353895 at 50 mg/ml after 24 hrs by agar diffusion test; format: functional; settings: NRRL 1353895, 24 h, read-out: DIZ; method in brief: as §1
Bacillus subtilis [26] = assay: Antibacterial activity against Bacillus subtilis ATCC 6633 at 2 mg/ml after 24 hrs by agar diffusion test; format: functional, organism-based; method in brief: as §1
Micrococcus luteus [27] = assay: Antibacterial activity against Micrococcus luteus ATCC 9631 assessed as concentration required to produce >11 mm of zone of inhibition after 24 hrs by agar diffusion test; format: functional; method in brief: as §1
Bacillus cereus [28] = assay: Antibacterial activity against Bacillus cereus ATCC 11778 at 50 mg/ml after 24 hrs by agar diffusion test; format: functional; settings: ATCC 11778, 24 h, read-out: DIZ; method in brief: as §1
Bacillus [29] = assay: Antibacterial activity against Bacillus idosus B 241 assessed as concentration required to produce >11 mm of zone of inhibition after 24 hrs by agar diffusion test; format: functional; method in brief: as §1
Micrococcus luteus [30] = assay: Antibacterial activity against Sarcina lutea ATCC 9341 assessed as concentration required to produce >11 mm of zone of inhibition after 24 hrs by agar diffusion test; format: functional; method in brief: as §1
Micrococcus luteus [31] = assay: Antibacterial activity against Micrococcus luteus ATCC 9631 at 50 mg/ml after 24 hrs by agar diffusion test; format: functional; settings: ATCC 9631, 24 h, read-out: DIZ; method in brief: as §1
Micrococcus luteus [32] = assay: Antibacterial activity against Micrococcus luteus ATCC 9631 at 2 mg/ml after 24 hrs by agar diffusion test; format: functional, organism-based; method in brief: as §1
Candida tropicalis [33] = assay: Antifungal activity against Candida tropicalis ATCC 20336 at 50 mg/ml after 72 hrs by agar diffusion test; format: functional; settings: ATCC 20336, 72 h, read-out: DIZ; method in brief: as §2
Micrococcus luteus [34] = assay: Antibacterial activity against Sarcina lutea ATCC 9341 at 50 mg/ml after 24 hrs by agar diffusion test; format: functional; settings: ATCC 9341, 24 h, read-out: DIZ; method in brief: as §3
Bacillus cereus [35] = assay: Antibacterial activity against Bacillus cereus ATCC 11778 at 2 mg/ml after 24 hrs by agar diffusion test; format: functional, organism-based; method in brief: as §1
Penicillium chrysogenum [36] = assay: Antifungal activity against Penicillium chrysogenum CECT 2802 at 50 mg/ml after 72 hrs by agar diffusion test; format: functional; settings: CECT 2802, 72 h, read-out: DIZ; method in brief: as §2
Priestia megaterium [37] = assay: Antibacterial activity against Bacillus megaterium NRRL 1353895 at 2 mg/ml after 24 hrs by agar diffusion test; format: functional, organism-based; method in brief: as §1
Bacillus subtilis [38] = assay: Antibacterial activity against Bacillus subtilis ATCC 6633 assessed as concentration required to produce >11 mm of zone of inhibition after 24 hrs by agar diffusion test; format: functional; method in brief: as §1
Staphylococcus aureus [39] = assay: Antibacterial activity against Staphylococcus aureus NRRL B 313 at 2 mg/ml after 24 hrs by agar diffusion test; format: functional, organism-based; method in brief: as §3

With `CC[C@H](CO)NCc1c2ccccc2cc2ccccc12` as the compound, how does the “diameter of the inhibition zone (DIZ)” value (Acinetobacter johnsonii [1]) read?
Its value is “inactive”.

What about the “diameter of the inhibition zone (DIZ)” value (Penicillium chrysogenum [2]) of the same compound?
Its value is “inactive”.

And the “diameter of the inhibition zone (DIZ)” value (Micrococcus luteus [3])?
Its value is “inactive”.

And the zone of inhibition at 50000 µg/mL (Escherichia coli [4])?
The zone of inhibition at 50000 µg/mL was 12 mm.

What about the “diameter of the inhibition zone (DIZ)” value (Saccharomyces cerevisiae [5]) of the same compound?
The value was “inactive”.

And the zone of inhibition at 50000 µg/mL (Bacillus mycoides [6])?
The zone of inhibition at 50000 µg/mL was 20 mm.

And the zone of inhibition at 50000 µg/mL (Acinetobacter johnsonii [7])?
The zone of inhibition at 50000 µg/mL was 17 mm.

And the Activity (Bacillus mycoides [8])?
Its Activity is 0.6 mg/mL.

What about the MIC [9] of the same compound?
Its MIC is 17.9 µM (≈ 5 µg/mL).

And the Activity (Acinetobacter johnsonii [10])?
Its Activity is 0.6 mg/mL.

What about the Activity (Bacillus cereus [11]) of the same compound?
Its Activity is 0.3 mg/mL.

What about the zone of inhibition at 50000 µg/mL (Staphylococcus aureus [12]) of the same compound?
The zone of inhibition at 50000 µg/mL was 19 mm.

What about the Activity (Staphylococcus aureus [13]) of the same compound?
Its Activity is 0.03 mg/mL.

What about the Activity (Priestia megaterium [14]) of the same compound?
The Activity was 0.6 mg/mL.

What about the zone of inhibition at 50000 µg/mL (Bacillus [15]) of the same compound?
The zone of inhibition at 50000 µg/mL was 19 mm.

And the Activity (Penicillium chrysogenum [16])?
The Activity was 0.06 mg/mL.

And the “diameter of the inhibition zone (DIZ)” value (Candida tropicalis [17])?
Its value is “inactive”.

What about the zone of inhibition at 50000 µg/mL (Saccharomyces cerevisiae [18]) of the same compound?
The zone of inhibition at 50000 µg/mL was 32 mm.

What about the “diameter of the inhibition zone (DIZ)” value (Escherichia coli [19]) of the same compound?
Its value is “inactive”.

What about the zone of inhibition at 50000 µg/mL (Bacillus subtilis [20]) of the same compound?
Its zone of inhibition at 50000 µg/mL is 18 mm.

And the “diameter of the inhibition zone (DIZ)” value (Bacillus mycoides [21])?
Its value is “inactive”.

What about the Activity (Saccharomyces cerevisiae [22]) of the same compound?
The Activity was 0.0125 mg/mL.

What about the “diameter of the inhibition zone (DIZ)” value (Bacillus [23]) of the same compound?
Its value is “inactive”.

And the Activity (Candida tropicalis [24])?
Its Activity is 0.0125 mg/mL.

What about the zone of inhibition at 50000 µg/mL (Priestia megaterium [25]) of the same compound?
Its zone of inhibition at 50000 µg/mL is 20 mm.

And the “diameter of the inhibition zone (DIZ)” value (Bacillus subtilis [26])?
The value was “inactive”.

What about the Activity (Micrococcus luteus [27]) of the same compound?
The Activity was 0.3 mg/mL.

And the zone of inhibition at 50000 µg/mL (Bacillus cereus [28])?
The zone of inhibition at 50000 µg/mL was 19 mm.

What about the Activity (Bacillus [29]) of the same compound?
Its Activity is 1.25 mg/mL.

What about the Activity (Micrococcus luteus [30]) of the same compound?
The Activity was 0.3 mg/mL.

And the zone of inhibition at 50000 µg/mL (Micrococcus luteus [31])?
The zone of inhibition at 50000 µg/mL was 19 mm.

And the “diameter of the inhibition zone (DIZ)” value (Micrococcus luteus [32])?
The value was “inactive”.

What about the zone of inhibition at 50000 µg/mL (Candida tropicalis [33]) of the same compound?
The zone of inhibition at 50000 µg/mL was 31 mm.

What about the zone of inhibition at 50000 µg/mL (Micrococcus luteus [34]) of the same compound?
Its zone of inhibition at 50000 µg/mL is 18 mm.

What about the “diameter of the inhibition zone (DIZ)” value (Bacillus cereus [35]) of the same compound?
Its value is “inactive”.

And the zone of inhibition at 50000 µg/mL (Penicillium chrysogenum [36])?
The zone of inhibition at 50000 µg/mL was 16 mm.

And the “diameter of the inhibition zone (DIZ)” value (Priestia megaterium [37])?
The value was “inactive”.

What about the Activity (Bacillus subtilis [38]) of the same compound?
The Activity was 0.3 mg/mL.

What about the “diameter of the inhibition zone (DIZ)” value (Staphylococcus aureus [39]) of the same compound?
The value was “inactive”.

From ChEMBL document CHEMBL1932986, “Synthesis and in vitro antimycobacterial activity of compounds derived from (R)- and (S)-2-amino-1-butanol - The crucial role of the configuration” (Eur J Med Chem, 2012)
